Test results from PMC4729448 (Molecular cancer therapeutics, 2013).

What was measured:
[1] = Pharmacokinetic analysis in cannulated rat model; format: in vivo, Sprague Dawley rats; settings: for observable effects in the animals following dosing: rat pharmacokinetic studies
Method in brief: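 Fasted male Sprague Dawley rats fitted with carotid artery and jugular and/or femoral vein catheters. Dosed iv or orally with 0.2 micron-filtered solutions; automated sampling allowed both routes in the same animal. Plasma separated by centrifugation and stored at -80 °C. Prodrug, 2-ME2 and metabolites quantified by LC-MS/MS against deuterated internal standards. Parameters from non-parametric analysis; animals observed after dosing.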

OE33 cells [2] = experiment: Crystal violet cell proliferation assay; format: cell-based; settings: for IC50: Homo sapiens, OE33, 48 h, read-out: IC50, OE33 cell proliferation/viability
OE33 xenograft tumors = experiment: OE33 tumor xenograft in athymic nude mice; format: in vivo, athymic nude mice (BALB/c-nu/nu); settings: 12 days; for effect on growth of established OE33 xenograft tumors: 75 mg/kg/day orogastric
OE33 cells [3] = experiment: Phase-contrast cellular morphology of OE33 cells; format: cell-based; settings: 48 h
[4] = system: microtubule network in OE33 cells; experiment: Anti-α-Tubulin immunofluorescence of microtubule network in OE33 cells; format: cell-based; settings: 48 h
[5] = oral administration, published literature ref 1, 10-12; cited from earlier work
[6] = system: microtubule distribution in OE33-tumor xenografts; experiment: Anti-α-Tubulin immunofluorescence of OE33 tumor xenograft sections; format: in vivo, athymic nude mice (BALB/c-nu/nu); settings: treated OE33-tumor xenograft sections vs untreated
[7] = Dissolution in sterile water; format: physicochemical
[8] = Sprague-Dawley, rat, plasma, iv, 5.21 mg/kg

Compound	AUC(0-t) [1, 8] [ng·h/mL]	Cmax [1, 8] [ng/mL]	half-life [1, 8] [min]	observable effects in the animals following dosing [1]	IC50 (OE33 cells [2]) [µM]	effect on growth of established OE33 xenograft tumors (OE33 xenograft tumors)	alteration of cellular morphology compared to 2-ME2-PD1 (OE33 cells [3]; 2.5 μM or 5 μM)	microtubule disruption ([4]; 5 μM)	serum bioavailability [5]	IC50 fold higher than 2-ME2 (OE33 cells [2]; OE33 viability, 48 h) [fold]	reduction in tumor volume relative to the control group (OE33 xenograft tumors; oral 75 mg/kg/d) [%]	alteration of cellular morphology (OE33 cells [3]; 2.5 μM)	alteration of cellular morphology (OE33 cells [3]; 5 μM)	microtubule disruption ([4]; 2.5 μM)	microtubule distribution and cellular morphology in tumor xenografts [6]	solubility in sterile water [7]
COc1cc2c(cc1O)CC[C@@H]1[C@@H]2CC[C@]2(C)[C@@H](O)CC[C@@H]12 [2-ME2, 2-Methoxyestradiol]	321	1220	59	no observable effects	~6	inconsistent	much more drastic	totally disrupted	1 - 2%	–	–	–	–	–	–	–
COc1cc2c(cc1OCOP(=O)([O-])[O-])CC[C@@H]1[C@@H]2CC[C@]2(C)[C@@H](OC(C)=O)CC[C@@H]12.[Na+].[Na+] [2-ME2-PD1, disodium (((8R,9S,13S,14S,17S)-17-acetoxy-2-methoxy-13-methyl-7,8,9,11,12,13,14,15,16,17-decahydro-6H-cyclopenta[a]phenanthren-3-yl)oxy)methyl phosphate]	–	–	–	no observable effects	~17	inhibited the growth	–	significantly disrupted	–	~3	60 ± 5	mild to no alterations	atrophy	not very prominent	striking alteration in microtubule distribution	readily dissolves in sterile water
